Results: ChEMBL document CHEMBL1157080 (Eur J Med Chem, 2010)

Tests used:
[1] = biological target: T1, cGMP-specific 3',5'-cyclic phosphodiesterase (Homo sapiens, UniProt O76074); assay: Inhibition of human recombinant PDE5 at 100 uM after 1.5 hrs by fluorescent polarization assay
Procedure, shortened: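 Single 100 μM screening dose, run in triplicate. Purified PDE5 with 50 nM TAMRA-cGMP, 1.5 h at 30 °C, then IMAP binding reagent for 30 min at 30 °C. Percent inhibition from fluorescence polarization.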

[2] = system: HT-29; assay: Growth inhibition of human HT-29 cells at 100 uM after 72 hrs by cell titer glo assay; assay type: functional; conditions: HT-29, 72 h, read-out: GI
Procedure, shortened: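 HT-29 cells in RPMI 1640/5% FBS, >95% viable at harvest, seeded 5000 cells/well and incubated 18–24 h before dosing at a single 100 μM screening dose (final DMSO 0.1%). Percent growth inhibition from CellTiter-Glo luminescence 72 h after treatment, triplicate wells.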

[3] = biological target: T1, cGMP-specific 3',5'-cyclic phosphodiesterase; assay: Inhibition of human recombinant PDE5 after 1.5 hrs by fluorescent polarization assay
Procedure, shortened: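 Purified PDE5 (5 μ/mL) treated with compound or vehicle plus 50 nM TAMRA-cGMP, incubated 1.5 h at 30 °C. IMAP binding reagent was then added for 30 min at 30 °C and fluorescence polarization read.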

[4] = system: HT-29; assay: Growth inhibition of human HT-29 cells after 72 hrs by cell titer glo assay; assay type: functional, cell-based; conditions: HT-29, 72 h

Row | Structure (SMILES) | Inhibition [1] [%] | inhibition of growth at 100 µM [2] [%] | IC50 [3] [µM] | IC50 [4] [µM]
1 | CCCCN1CC(=O)N2[C@@H](c3ccccc3Br)c3[nH]c4ccccc4c3C[C@@H]2C1=O | 66.7 | 50.2 | – | –
2 | CCN1CC(=O)N2[C@@H](c3ccccc3Br)c3[nH]c4ccccc4c3C[C@@H]2C1=O | 91.7 | 65.6 | – | –
3 | CCCCN1CC(=O)N2[C@H](c3ccccc3Br)c3[nH]c4ccccc4c3C[C@H]2C1=O | 93.8 | – | 0.05 | > 100
4 | COC(=O)[C@@H]1Cc2c([nH]c3ccccc23)[C@@H](c2ccccc2Br)N1C(=O)CCl | 47.9 | – | – | –
5 | COC(=O)[C@@H]1Cc2c([nH]c3ccccc23)[C@H](c2ccccc2Br)N1 | 46 | 92.8 | – | 26
6 | CCCCN1CC(=O)N2[C@@H](c3ccccc3Br)c3[nH]c4ccccc4c3C[C@H]2C1=O | 69.1 | – | – | > 100
7 | CCN1CC(=O)N2[C@H](c3ccccc3Br)c3[nH]c4ccccc4c3C[C@@H]2C1=O | 97 | – | – | > 100
8 | COC(=O)[C@@H]1Cc2c([nH]c3ccccc23)[C@H](c2ccccc2Br)N1C(=O)CCl | 35.8 | – | – | 4.1
9 | CCN1C(=O)[C@H]2Cc3c([nH]c4ccccc34)[C@H](c3ccccc3Br)N2C1=O | 93 | 65.1 | 4 | –
10 | CCN1C(=O)[C@@H]2Cc3c([nH]c4ccccc34)[C@H](c3ccccc3Br)N2C1=O | 89.5 | 77.9 | 0.64 | 24
11 | COC(=O)[C@H]1Cc2c([nH]c3ccccc23)[C@@H](c2ccccc2Br)N1C(=O)CCl | 86 | – | 29 | 1.6
12 | CCN1C(=O)[C@@H]2Cc3c([nH]c4ccccc34)[C@@H](c3ccccc3Br)N2C1=S | 93.5 | – | 6.1 | 22.5
13 | CCN1C(=O)[C@@H]2Cc3c([nH]c4ccccc34)[C@@H](c3ccccc3Br)N2C1=O | 99.5 | 69.8 | 0.038 | 20
14 | CCN1CC(=O)N2[C@H](c3ccccc3Br)c3[nH]c4ccccc4c3C[C@H]2C1=O | 89.2 | 47.2 | – | –
15 | CN1CC(=O)N2[C@@H](c3ccccc3Br)c3[nH]c4ccccc4c3C[C@@H]2C1=O | 75.5 | 61.7 | 88 | –
16 | COC(=O)[C@H]1Cc2c([nH]c3ccccc23)[C@H](c2ccccc2Br)N1C(=O)CCl | 47.9 | – | – | > 100

Row | Structure (SMILES) | Inhibition [1] [%] | inhibition of growth at 100 µM [2] [%] | IC50 [3] [µM] | IC50 [4] [µM]
17 | COC(=O)[C@@H]1Cc2c([nH]c3ccccc23)[C@@H](c2ccccc2Br)N1 | 91.1 | 57.5 | 3.1 | –
18 | CCN1C(=O)[C@H]2Cc3c([nH]c4ccccc34)[C@H](c3ccccc3Br)N2C1=S | 82.8 | – | 74 | > 100
19 | CN1CC(=O)N2[C@H](c3ccccc3Br)c3[nH]c4ccccc4c3C[C@H]2C1=O | 97.6 | – | 0.06 | 25.5
20 | O=C1[C@@H]2Cc3c([nH]c4ccccc34)[C@@H](c3ccccc3Br)N2C(=O)CN1Cc1ccccc1 | 100 | – | 0.04 | > 100
21 | O=C1[C@H]2Cc3c([nH]c4ccccc34)[C@@H](c3ccccc3Br)N2C(=O)CN1Cc1ccccc1 | 91.9 | 34.2 | 3.4 | –
22 | CCN1C(=O)[C@H]2Cc3c([nH]c4ccccc34)[C@@H](c3ccccc3Br)N2C1=O | 98.7 | 79.5 | 0.29 | 21
23 | CCCCN1CC(=O)N2[C@H](c3ccccc3Br)c3[nH]c4ccccc4c3C[C@@H]2C1=O | 99.7 | 55.7 | 0.26 | –
24 | CN1CC(=O)N2[C@H](c3ccccc3Br)c3[nH]c4ccccc4c3C[C@@H]2C1=O | 96 | 50.4 | 0.1 | –
25 | CN1CC(=O)N2[C@@H](c3ccccc3Br)c3[nH]c4ccccc4c3C[C@H]2C1=O | 92.7 | 76.1 | 2.8 | 27
26 | COC(=O)[C@H]1Cc2c([nH]c3ccccc23)[C@@H](c2ccccc2Br)N1 | 85.5 | 89 | 5.6 | 48
27 | CN1CC(=O)N2[C@H](c3ccc4c(c3)OCO4)c3[nH]c4ccccc4c3C[C@@H]2C1=O | 100 | – | – | > 100
28 | O=C1[C@H]2Cc3c([nH]c4ccccc34)[C@H](c3ccccc3Br)N2C(=O)CN1Cc1ccccc1 | 69.4 | – | – | > 100
29 | COC(=O)[C@H]1Cc2c([nH]c3ccccc23)[C@H](c2ccccc2Br)N1 | 21.5 | 85 | – | 78
30 | CCN1CC(=O)N2[C@@H](c3ccccc3Br)c3[nH]c4ccccc4c3C[C@H]2C1=O | 90.3 | – | – | –
31 | O=C1[C@@H]2Cc3c([nH]c4ccccc34)[C@H](c3ccccc3Br)N2C(=O)CN1Cc1ccccc1 | 48.7 | – | – | > 100
